A selection: hits, their analogues and other compounds. The true share with any hit is near 6.8%.
PHOSPHO1 block: PHOSPHO1 (human) inhibition; Q8TCT1; recombinant PHOSPHO1, absorbance phosphatase assay; inhibition, % at 13.3 µM; 1.1% of 290,000 active; in the data active = inhibition above about 60%
Target sequence (Q8TCT1 whole entry, looked up): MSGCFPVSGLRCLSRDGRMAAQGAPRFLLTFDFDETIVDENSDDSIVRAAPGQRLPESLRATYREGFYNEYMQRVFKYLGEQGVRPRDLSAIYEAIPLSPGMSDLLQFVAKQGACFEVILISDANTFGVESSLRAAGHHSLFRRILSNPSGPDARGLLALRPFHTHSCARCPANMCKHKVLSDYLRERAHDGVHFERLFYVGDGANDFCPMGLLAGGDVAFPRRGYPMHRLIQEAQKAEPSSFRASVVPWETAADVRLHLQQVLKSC
HSF1 inhib: HSF1 inhibition | NIH3T3-HGL HSE-luciferase, MG132-induced, luminescence 8 h; hits give low values | activity change, negative = inhibition, % at 7.5 µM (by protocol) | 0.77% of 300,000 active | AID 2098;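 active = more than half of replicate wells show activity change below -50%, luminescence cut by over half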;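 also: luciferase reports HSF-1 transcriptional activity via heat shock element; 0% = median of DMSO wells and -100% = zero luminescence signal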
HSF1 activator: increases HSF-1 driven luciferase reporter signal. NIH3T3-HGL HSF-1 luciferase reporter, MG132, 8 h; 100% = twice DMSO control signal. 1.7% of 300,000 active. activation, % at 9 µM. AID 504408;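 active = mean replicate activation of at least 50% with a set share of replicates each reaching 50%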;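 also: 0% = median of the neutral control wells and 100% = twice that signal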
AI-2 QS mod: modulates the Vibrio harveyi AI-2 quorum sensing system | activity change, % at 7.5 µM | Vibrio harveyi JMH597 AI-2 luminescence/OD600 ratio, 9 h; hits give low values; strain lacks LuxN and CqsS sensors; 0 = neutral-control median | 0.4% of 300,000 active; in the data active = activity change below about -75%, passing the limit was not always enough;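 also: luminescence divided by OD600 gain over 9 h not by final OD600 alone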
ALR inh: inhibitors of human sulfhydryl oxidase ALR. P55789. purified ALR, DTT oxidation, H2O2 HRP-luminol luminescence. inhibition, % (test concentration not listed). 3.8% of 290,000 active. AID 485317;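 active = mean replicate inhibition above about 79%, with every replicate also reaching it, limit read from the data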
Target sequence (P55789 whole entry, looked up): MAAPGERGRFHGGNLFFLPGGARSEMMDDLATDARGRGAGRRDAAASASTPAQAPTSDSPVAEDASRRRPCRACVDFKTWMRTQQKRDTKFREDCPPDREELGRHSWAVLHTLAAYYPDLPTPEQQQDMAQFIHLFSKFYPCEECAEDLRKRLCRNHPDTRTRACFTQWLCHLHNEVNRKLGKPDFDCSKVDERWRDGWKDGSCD
core dimer inh: HCV core protein dimerization inhibition; TR-FRET GST/Flag-core106 dimerization, 1536-well; inhibition, % at 5 µM; 0.33% of 300,000 active; AID 1899;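 active = inhibition above the mean of all tested compounds plus 3 SD, set per screening campaign, cut at about 45% in these data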
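Assay system: tagged HCV core106 pair (GST and Flag); medium: KF-containing HEPES buffer, pH 7.45, DTT, CHAPS, BSA; also added: Eu donor and XL665 acceptor anti-tag antibodies; dosing: 5 µM single dose; timing: compound-protein-antibody incubation 4 h at 22.5 °C; signal: TR-FRET 671 and 617 nm emission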
* = called active by the depositor; ? = inconclusive; . = no result given.

SMILES | PHOSPHO1 block | HSF1 inhib | HSF1 activator | AI-2 QS mod | ALR inh | core dimer inh
NS(=O)(=O)c1ccc(CNC(=O)/C=C/c2ccccc2[N+](=O)[O-])cc1 | -20 | 1 | -12 | 14 | -2 | 2
CCc1nnc(NC(=O)c2ccc(OC)c(S(=O)(=O)N3CCCC3)c2)s1 | . | . | . | . | 0 | .
O=c1c2cc(Br)ccc2nc(-c2ccc(Cl)cc2)n1O | 33 | -1 | -1 | 18 | . | -5
COc1ccc(/C=C2\C(=N)N3N=C(CC(=O)N4CCCCC4)SC3=NC2=O)cc1 | 8 | -7 | -15 | 28 | 80* | -3
O=[N+]([O-])c1ccc(NNC(=S)Nc2ccccc2)cc1 | 86* | 9 | -7 | -8 | -25 | 8
c1ccc2c(NC3CCCC3)nnc(NC3CCCC3)c2c1 | 0 | 4 | -9 | 10 | 98* | 0
COc1cc(/C=C2\C(=N)N3N=CSC3=NC2=O)cc(Br)c1OC(=O)c1ccco1 | 20 | 5 | -8 | 17 | 16 | 14
CCS(=O)(=O)c1ccc2c(c1)N(S(C)(=O)=O)CC(C(=O)NN)O2 (stereo not given) | 28 | 7 | 10 | 11 | -13 | 2
CCCc1nc2ccccc2c(C(=O)OC2CCOC2=O)c1CC (stereo not given) | 66* | 5 | 16 | 29 | 58 | 3
O=C(O)c1cccc(N2C(=O)/C(=C/c3ccc([N+](=O)[O-])cc3)C=C2c2ccccc2)c1 | -7 | -72* | -74 | 11 | 2 | 17
COc1ccc(CC(=O)Nc2ccccc2N2CCCC2)cc1OC | 24 | -7 | -4 | 0 | 98* | -21
COCCNC(=O)COc1ccc(Nc2ccccc2)cc1 | 24 | -2 | 1 | 45 | 99* | -9
CSc1cccc(NC(=O)CN(C)S(=O)(=O)c2ccccc2)c1 | 9 | 21 | 67* | -36 | -6 | -5
COC(=O)c1ccc(O)c(Sc2cc(C(=O)OC)ccc2O)c1 | 17 | 8 | 1 | 33 | 88* | 7
Cc1ccc(NC(=S)N/N=C2\CC3CC=CC23)c(C)c1 (stereo not given) | 65* | -2 | 3 | 5 | 44 | 15
CN(C)c1cccc2c1c(NC(=O)c1ccc(Cl)cc1)nn2C | 10 | 4 | 14 | -2 | 29 | 2
Cc1nnc(SCC(=O)Nc2nccs2)n1N | . | 1 | -2 | 15 | -2 | -2
COC(=O)Cn1c(=O)c2c(nc3n2CC(C)CN3CCc2ccccc2)n(C)c1=O (stereo not given) | 32 | 18 | 63* | 7 | . | .
Nn1c(SCC(=O)Nc2ccc3c(c2)OCCO3)nnc(CCC(=O)O)c1=O | 18 | -2 | -13 | 12 | 93* | -9
O=C(Nc1nc2c(F)cc(F)cc2s1)c1ccc([N+](=O)[O-])o1 | 36 | 10 | 37 | 11 | -11 | -11
COc1ccc(C2=NN(C)C(=NCc3ccccc3)SC2)cc1 | -1 | 22 | 53* | 48 | 1 | -1
Cn1c(=O)n(C)c2cc([N+](=O)[O-])c(N3CCN(C(=O)c4ccc(F)cc4)CC3)cc21 | 60* | -2 | -1 | 8 | -5 | -1
N#CC1=C(S)N(c2ccccc2)C(c2ccc(-c3ccccc3Cl)o2)NC1=O (stereo not given) | -5 | -11 | -4 | 11 | 56 | 24
Cc1sc2ncn(CC(=O)OC(C)C)c(=O)c2c1C | 0 | . | . | . | . | .
O=C1N=c2ccccc2=C1c1[nH]c(=S)[nH]c1O | 39 | 3 | 36 | 17 | -5 | 2
SMILES | PHOSPHO1 block | HSF1 inhib | HSF1 activator | AI-2 QS mod | ALR inh | core dimer inh
NS(=O)(=O)c1cc(C(=O)OCC(=O)Nc2ccc(N3CCCCC3)cc2)ccc1Cl | 46 | 2 | 3 | 25 | 16 | 3
S=c1sc2c(Cl)ncnc2n1-c1ccccc1 | -20 | 478 | 565* | 7 | . | .
CSc1ncccc1C(=O)OCC(=O)Nc1nc(C)c(Cl)cc1Cl | . | . | . | . | -3 | .
COc1cc(/C=N/NC(=O)c2cc(-c3ccco3)nc3ccccc23)cc(OC)c1O | 12 | -1 | -6 | 20 | 97* | 41
CCCCn1nnnc1SCC(=O)Nc1ccc(N(C)C)cc1 | -64 | 6 | -2 | 10 | 99* | -9
Cc1ccc(NC(=O)c2snc3c(=O)[nH]cnc23)cc1C | 9 | . | . | . | . | .
C/C=C\C=C\C(=O)N1CC2(CC(c3cccc(NC(=O)COc4ccc(Cl)cc4)c3)=NO2)C[C@H]1C(N)=O (stereo not given in full) | 31 | 0 | 6 | 28 | -1 | 47*
COC(=O)c1ccc(N(CC(=O)NC2CCCCC2)C(=O)CNC(=O)c2ccco2)cc1 | 32 | 28 | 71* | 2 | 3 | -2
CCN1CCC(N2CCN(c3ccc(F)cc3)CC2)CC1 | 44 | -6 | -2 | 0 | 97* | -45
Cc1ccc(C(=O)Cn2nnc3ccccc32)cc1C | 40 | 30 | 58* | 2 | 1 | 6
COc1ccc(C(=O)c2ccccc2Cl)cc1 | -9 | -2 | -3 | 18 | -17 | -2
C=CC[C@H](CC(=O)NCCO)C(=O)NCCOC(=O)[C@@H](CC=C)CC(=O)OC(C)(C)C | . | . | . | . | 0 | .
Cc1ccc(C(=O)N/C(=C/c2ccco2)C(=O)OCN2C(=O)c3ccccc3C2=O)cc1 | -1 | 2 | 16 | 17 | 27 | 7
COc1cccc(NC(=O)CSc2nc3c(sc4ccccc43)c(=O)n2CCN(C)C)c1 | -20 | 10 | 8 | -1 | 100* | 4
Cc1ccc(NCCC(=O)c2cccs2)cc1Cl | 25 | 25 | ? | -2 | 14 | 2
COc1cc(/C=C/C(=O)OCC(=O)NC(=O)NC(C)C)cc(S(=O)(=O)N2CCc3ccccc32)c1OC | 28 | 5 | -5 | 9 | -4 | 7
O=C(CC(Nc1ccc(Cl)cc1Cl)C(=O)O)c1ccccc1 (stereo not given) | 32 | -89* | -91 | 43 | . | 4
Cc1ccc(OCCCC(=O)Nc2nccs2)cc1 | 4 | -12 | -32 | 23 | -8 | -7
CC1(C)CC(=O)C2=C(C1)NC(=O)CC2c1cccc(F)c1 (stereo not given) | 15 | 12 | 20 | 16 | 3 | 7
Nc1c(N(CCCO)C(=O)C2CCCCC2)c(=O)[nH]c(=O)n1Cc1ccccc1 | . | . | . | . | -6 | .
CCN1CCN(c2ccc(S(=O)(=O)N3CCOCC3)cc2NC(=O)COc2ccc(F)cc2Cl)CC1 | 13 | 7 | 5 | 35 | 6 | 8
CN(Cc1ccc(Cl)s1)C(=O)CNC(=O)CNC(=O)c1ccc(Cl)cc1Cl | . | . | . | . | -2 | .
O=C(CC(=O)c1ccccc1O)c1cccc(F)c1 | 2 | 18 | 39 | 14 | -1 | 4
Cn1c(N)c(C(=O)Nc2ccccc2)c(=O)[nH]c1=O | . | -8 | -16 | 3 | -11 | 5
